Measured values: ChEMBL document CHEMBL4513216, “Probing the Open Global Health Chemical Diversity Library for Multistage-Active Starting Points for Next-Generation Antimalarials” (ACS Infect Dis, 2020)

Test: Toxicity liver stage against HepG2, at 10uM
Type: cell-based
Design: test concentration 10 uM, cell line HepG2-A16-CD81EGFP
Settings: human, HepG2-A16-CD81EGFP cells; read-out: INHIBITION
Method in brief: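 Uninfected HepG2-A16-CD81EGFP cells, 3 × 10^3 per well, 1536-well, plated on prespotted compound at 10 μM final, parasite-free screening media added to match infected plates; puromycin 10 μM positive, DMSO 0.5% negative; run in parallel with 48 h PbLuc assay at 37 °C, 5% CO2; viability by CellTiter-Glo luminescence, normalized to controls.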

Point of comparison: `CS(=O)(=O)CCn1ccc(NC(=O)Cc2ccccc2F)n1`, cytotoxicity at 10 µM 3.73%. Against it:
- COc1ncc(-c2nccn2CCN(C)C)cn1 — lower, -17.4%
- COc1cccc(-c2cc(C(=O)N3N=C(C)CC3(O)C(F)F)[nH]n2)c1 (stereo not given) — higher, 8.46%
- CN(CCSc1ccccc1)C(=O)C(c1cccnc1)N1CCOCC1 (stereo not given) — higher, 4.94%
- Cc1nc(CC(=O)N2CCC(c3nn(C)c4ncccc34)CC2)cs1 — lower, -18.9%
- N#Cc1ccc(C(=O)N2CCC(c3ncc[nH]3)CC2)cn1 — lower, -3.27%
- CN1CC(C(=O)NC(C)(C)C)CC1=O (stereo not given) — lower, -3.36%
- CCn1c(N)nc2cc(C(=O)NCc3cccc(C)c3C)cnc21 — higher, 19.7%
- Cc1ccc(S(=O)(=O)NC(=O)c2cccc(OCC(N)=O)c2)s1 — lower, -9.55%
- Fc1cc(Cl)cnc1N1CCCC(c2nccn2Cc2ccccn2)C1 (stereo not given) — lower, -3.54%
- CC1CCC(NS(=O)(=O)CC(=O)Nc2ccccc2N2CCCC2)CC1 (stereo not given) — higher, 3.75%
- Fc1ccc(OCc2noc(CN3CCc4cncnc4C3)n2)cc1 — lower, 2%
- CN(C)CC1CSCCCN1C(=O)c1ccc(C(C)(C)C)cc1 (stereo not given) — higher, 6.25%
- COc1ccc(OC)c(C(O)CN2CCN(C3CCCC3)CC2)c1 (stereo not given) — higher, 6.81%
- CCCNC(=O)N1CCCC2(CCC(=O)N(CCc3c[nH]cn3)C2)C1 (stereo not given) — lower, 2.67%
- CCCN1CCC(N(C)CCC(=O)Nc2ccccc2SC)CC1 — higher, 15.5%
- COCCN(Cc1cccnc1)S(=O)(=O)c1cccc(F)c1F — lower, -1.89%
- CC(C)CNC(=O)CNC(=O)NC(C)COc1ccccc1F (stereo not given) — lower, -0.956%
- CCn1nc2nc(SCC(=O)O)cc(C(F)F)c2c1C — lower, -3.78%
- NC(=O)c1ccc2c(c1)nc1n2CCN(Cc2ccco2)C1 — lower, -11.3%
- Cc1ccc(F)cc1S(=O)(=O)Nc1ccc2c(C(=O)O)c[nH]c2c1 — lower, -3.53%
- CCc1cnc(C)nc1NCCN1CCCCCC1 — lower, -10.8%
- COc1c(F)cc(-c2cn(CCn3c(C)cc(C)nc3=O)nn2)cc1Cl — lower, -1.72%
- CC(O)C(=O)N1CCN(c2ccccc2Cl)C(=O)C1 (stereo not given) — lower, -1.59%
- O=C(CCCN1CCCCC1)N[C@H](C(=O)O)c1cccc(F)c1F — lower, -13.2%
- O=C(COCc1ccccc1)N1CCN(Cc2ccccc2F)C(=O)C1 — lower, -3.19%
- OCc1c(Cl)ncn1-c1ccccc1 — lower, -8.99%
- CC(C)NC(=O)N1CC(=O)c2sc(Nc3ccc(C#N)cc3)nc2C1 — lower, -7.77%
- OC[C@@H]1[C@@H](c2ccccc2)CN2CCN(c3ccccn3)C[C@H]12 — lower, -0.53%
- c1ccc(O[C@H]2COCCN(CC3CC3)C2)cc1 — higher, 5.76%
- Cn1cc(-c2nc(CN3CCOC(Cn4cccn4)C3)cs2)cn1 (stereo not given) — lower, -4.04%
- Cc1nc(NC(=O)CCc2c(C)nc3cc(O)nn3c2C)sc1C — lower, -13.5%
- CCN(CC1CCCO1)C(=O)Nc1cc(C(N)=O)ccc1OC (stereo not given) — lower, -7.33%
- CC(=O)N1CCN(c2nc(C(F)(F)F)nc3sc(C)c(C)c23)CC1 — lower, -4.33%
- O=c1[nH]nc(C2CC2)n1-c1cccc(Cl)c1 — lower, -3.11%
- CC(C)c1cc(C(=O)N[C@H]2CN(C3CCOCC3)C[C@@H]2C2CC2)no1 — higher, 6.31%
- CCN1CC(C(=O)NCc2noc(Cc3ccccc3)n2)CCC1=O (stereo not given) — lower, -4.7%
- CC(C)(C)C(=O)NCCn1ccc(-c2ccncc2)n1 — lower, -26.7%
- CC(C(=O)N(C)C)S(=O)(=O)c1cc2c(cc1Cl)OCCO2 (stereo not given) — higher, 7.71%
- CCN(Cc1cccc2c1OCCO2)C(=O)NC(C)(C)C — lower, -20.9%
- Fc1cnc(N2CCCC3(CCN(Cc4ccsc4)C3)C2)nc1 (stereo not given) — lower, -2.83%
- CN1C(=O)[C@@H]2CC[C@H]1CN(C(=O)c1csc(Cc3ccccc3)n1)C2 — higher, 3.75%
- COCCCNC(=O)Cc1nc(-c2ccncc2)n[nH]1 — lower, -9.72%
- CC(C)CN1CCC2(CCN(C(=O)c3ccc(F)cc3)CC2)C1=O — higher, 8.06%
- N#Cc1cccc(NC(=O)N2CCC3(CCC(=O)N(C4CC4)C3)CC2)c1 — higher, 3.9%
- Cc1cc(Oc2ccccc2C)nc(C2CCCN2)n1 (stereo not given) — lower, 1.22%
- COCCN(CCOC)C(=O)c1cccc(Cn2nc(C)cc2C)c1 — lower, -8.22%
- O=C(NCc1cccnc1)[C@H]1CC[C@@H]2[C@@H](CCN2c2ncccn2)O1 — lower, -82.2%
- Cc1cc(C)cc(C(=O)NCc2ncnn2C)c1 — higher, 4.64%
- CC(C)[C@@H]1CN(Cc2ccccc2C#N)C[C@H]1C(=O)O — higher, 6.3%
- Cc1cc(C)n(C2CCCN(C(=O)c3cccc(F)c3F)C2)n1 (stereo not given) — higher, 4.35%
- CCn1ccnc1CN1CCN(C(C)C(=O)N2CCC(C)CC2)CC1 (stereo not given) — lower, -10.7%
- NC(=O)C1CCCN(c2ccc(CNC(=O)c3cnsn3)cc2)C1 (stereo not given) — lower, 2.25%
- CC(OCC1CC1)C(=O)Nc1cccc(C(=O)Nc2ccncc2)c1 (stereo not given) — higher, 7.12%
- O=C(c1ccc(F)cc1F)N1CCN(C(=O)C2CCCCC2)CC1 — lower, -0.876%
